HCV core dimer: blocks dimerization of HCV core protein; 0.33% of 300,000 active; TR-FRET GST/Flag-core106 dimerization, 1536-well; AID 1899; inhibition, % at 5 µM;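 active means inhibition above the mean of all tested compounds plus 3 SD, set per screening campaign, cut at about 45% in these data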
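test system = GST/Flag-tagged HCV core106 proteins | probe or stimulus = Eu donor and XL665 acceptor anti-tag antibodies | times = compound-protein-antibody incubation 4 h at 22.5 °C | signal = TR-FRET, excitation 340 nm, emission 617 and 671 nm | measure = percent inhibition of core106 dimerization signal | controls = wells lacking GST-core106 and wells with excess unlabelled core106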
rCAG binder: r(CAG) repeat RNA binding; TO-PRO-1 dye displacement fluorescence; inhibition, % at 3 µM; 1.3% of 370,000 active; AID 651821;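 active means inhibition above the plate cutoff, the mean of all test compounds on that plate plus 3 SD, cut at about 35% in these data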;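 further: 0% = DMSO alone and 100% = 100 µM mitoxantrone as full dye displacement; higher means more dye released from RNA so lower well fluorescence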
NS3 helicase inh: blocks Hepatitis C virus NS3 helicase unwinding. NS3 helicase DNA unwinding, Cy5 molecular beacon fluorescence. inhibition, % at 10.9 µM. 0.56% of 290,000 active. AID 1800;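 active means inhibition above the mean of all tested compounds plus 3 SD, set per campaign, cut at about 35% in these data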;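 further: 0% = DMSO wells and 100% = thioflavine S control wells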
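Test system: hepatitis C virus NS3 helicase domain fragment enzyme. Also added: annealed dual-labelled DNA beacon duplex, ATP-started. Timing: 60 min unwinding reaction at 25 °C after ATP addition. Technique: Cy5 fluorescence. Measure: % inhibition of unwinding.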
TAAR1 agonist: human TAAR1 agonism; Q96RJ0; CHO RD-HGA16 TAAR1, Fluo-8 calcium fluorescence; vehicle wells 0%, saturating PEA agonist 100%; activation, % at 3 µM; 0.99% of 360,000 active; AID 624467;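 active means activation above the mean activation of all test compounds in the run plus 3 SD, cut at about 38% in these data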
Target sequence (Q96RJ0 whole entry, looked up): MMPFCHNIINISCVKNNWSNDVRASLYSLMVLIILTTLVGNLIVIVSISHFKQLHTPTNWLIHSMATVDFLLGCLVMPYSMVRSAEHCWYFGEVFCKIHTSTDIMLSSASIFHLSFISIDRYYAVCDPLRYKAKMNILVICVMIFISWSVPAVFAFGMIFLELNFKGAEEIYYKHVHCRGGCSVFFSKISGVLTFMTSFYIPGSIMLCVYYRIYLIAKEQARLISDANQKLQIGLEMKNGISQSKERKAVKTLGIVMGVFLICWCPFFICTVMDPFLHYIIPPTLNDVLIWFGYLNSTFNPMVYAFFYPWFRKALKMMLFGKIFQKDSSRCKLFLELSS
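Test system: RD-HGA16 (CHO) cells co-expressing Gα16 and hTAAR1; dosing: one-point dosing at 3 µM (nominal); timing: 17-24 h seeding, 75 min 37 °C dye, 30 min RT; signal: kinetic Fluo-8 calcium fluorescence; read-out basis: % activation relative to PEA EC100 response; controls: DMSO and PEA EC100; replicates: n 1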
TAAR1 antagonist: human TAAR1 antagonism; Q96RJ0; CHO RD-HGA16 TAAR1, Fluo-8 calcium fluorescence, antagonist; inhibition, % at 3 µM; 1.5% of 360,000 active; AID 624466;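 active means inhibition above a per-plate cutoff, the mean inhibition of test compounds on that plate plus 3 SD, cut at about 49% in these data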;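 further: 0% = DMSO plus EC80 beta-PEA response and 100% = DMSO alone without agonist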
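test system = CHO RD-HGA16 cells bearing hTAAR1 | replication = singlicate | controls = DMSO-only wells and EC80 β-PEA-stimulated wells | reagent = EC80 β-phenethylamine stimulus | read-out basis = percent inhibition of PEA-evoked calcium signal, max/basal emission ratio | schedule = seeding 17-24 h prior, 75-min 37 °C, 30-min RT dye loading | signal = kinetic Fluo-8 calcium fluorescence measurement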
* = called active by the depositor; . = no result given. An excerpt weighted towards active compounds, which were near 3.7% of everything screened.

SMILES	HCV core dimer	rCAG binder	NS3 helicase inh	TAAR1 agonist	TAAR1 antagonist
CCOC(=O)C1CCCN(CC(=O)c2ccc(F)cc2)C1 (stereo not drawn)	7	2	-5	57*	54*
COc1ccc(-c2cc(C(=O)Nc3ccccc3O)c3ccccc3n2)cc1OC	0	2	-1	14	34
CCN(CC)c1ccc(NC(=O)c2cc3c(C)nn(-c4ccccc4)c3s2)cc1	.	15	.	.	.
Nc1c(C(=O)Nc2ccccc2)sc2nc3c(c(-c4ccco4)c12)CCCC3	4	3	12	15	1
COc1ccc2c(COC(=O)CC3Sc4ccccc4NC3=O)cc(=O)oc2c1 (stereo not drawn)	30	21	16	15	54*
COc1cc(/C=C2/C(=O)NN(c3ccccc3)C2=O)cc(Br)c1O	-5	10	28	4	-27
C=CCN(c1ccccc1)S(=O)(=O)c1cccc(C(=O)NCC(c2ccccc2OC)N2CCCC2)c1 (stereo not drawn)	-6	-2	.	0	-37
CCN=C(NCC)SC1CC(=O)N(c2cccc(OC)c2)C1=O (stereo not drawn)	2	-6	-1	23	55*
COc1cc(/C=C2/SC(=S)N(Cc3ccccc3)C2=O)ccc1OS(C)(=O)=O	-39	4	-12	0	3
Cc1cc(NC(=O)c2ccc(S(=O)(=O)N3CCc4ccccc43)cc2)no1	72*	12	-1	-2	0
CC(Oc1ccc(Cl)cc1Cl)c1nc(-c2ccc(NC(=O)c3cccnc3)cc2)no1 (stereo not drawn)	-2	-1	-6	9	57*
CC(=O)Nc1cc(-c2cccc(C(=O)N(C)C)c2)cn2c(-c3ccccc3)cnc12	.	5	.	7	-1
C=CC[C@@H](CC(=O)N(CCO)Cc1ccccc1)C(=O)N[C@H](COC(=O)[C@@H](CC=C)Cc1ccc(F)cc1)C(C)(C)C	.	-5	.	7	19
O=C(O)c1cc(S(=O)(=O)Nc2ccc3oc(=O)sc3c2)ccc1O	-10	60*	20	5	-5
O=C(CN1CCc2onc(-c3ccc(-n4cc(-c5ccccc5)nn4)cc3)c2C1=O)N1CCOCC1	.	9	.	.	.
c1ccc(CCNc2ncnc3scc(C4COc5ccccc5O4)c23)cc1 (stereo not drawn)	4	3	-4	18	71*
Cc1ccc2c(CC(=O)OCc3cc(=O)n4c(n3)sc3ccccc34)coc2c1	90*	8	6	2	-5
Cc1c(CCC(=O)NCC(=O)O)c(=O)oc2cc3occ(-c4ccccc4)c3cc12	.	21	18	2	-15
COc1ccc(CCNC(=O)Cn2cnc3sc(C)c(-c4ccc(F)cc4)c3c2=O)cc1OC	-1	-2	3	54*	11
CC(CCN1CCC(C(O)(c2ccccc2)c2ccccc2)CC1)Oc1cc(F)cc(C#N)c1 (stereo not drawn)	.	4	.	.	.
Cn1ccnc1CN1CCC[C@]2(CC[C@H](CCC#N)O2)C1	.	1	.	.	.
O=S(=O)(c1ccc(NC(=S)NCc2ccc(F)cc2)cc1)N1CCOCC1	7	10	-7	44*	27
CCCCCCc1c(C)c2ccc(OCC(=O)N3CCC[C@H]3C(=O)O)c(C)c2oc1=O	0	41*	14	-1	6
COc1ccc(Nc2sc(C(=O)c3ccc(Cl)cc3)c(N)c2C(=O)Nc2ccccc2OC)cc1	24	23	16	107*	73*
Cc1ccc(CN2C(=O)N/C(=C\c3ccc(N4CCOCC4)cc3)C2=O)cc1	-16	3	3	3	-19
SMILES	HCV core dimer	rCAG binder	NS3 helicase inh	TAAR1 agonist	TAAR1 antagonist
Cc1cc(C)nc(/N=C(\N)Nc2ccc(-c3ccccc3)cc2)n1	-1	23	-45	58*	64*
COc1ccc(CCNC(=O)CCCCCN2C(=O)[C@@H]3Cc4ccccc4CN3C2=O)cc1OC	6	-7	6	2	-7
CCOc1cc(C(=S)N2CCOCC2)ccc1OC(=O)c1ccccc1	-5	-7	-5	0	0
O=C(OC1CCCCC1)c1ccc2c(c1)C1C=CCC1C(C(=O)O)N2 (stereo not drawn)	.	.	40*	.	.
C#CCNC(=O)C[C@H]1C(=O)N(Cc2ccc(OC)cc2)C2=CCCCC[C@@]21C(=O)OC	.	0	.	.	.
NC(Cc1ccc(Cl)cc1)c1csc(NC(=O)NCC2CCCCC2)n1 (stereo not drawn)	.	13	.	46*	37
CCCC[C@@H]1C=C(C(=O)O)[C@H](c2ccc(C)cc2)N1S(=O)(=O)c1ccc(C)cc1	.	32	.	1	-6
O=C(CSc1nnc(-c2cccc(Cl)c2)n1Cc1ccco1)Nc1ccc2c(c1)OCO2	.	5	.	.	.
CC(=O)c1c(C)[nH]c(C(=O)COc2cc(C)ccc2C(C)C)c1C	4	3	10	6	72*
CCCCCCNC(=O)c1cc(-c2ccco2)nc2ccccc12	64*	5	13	10	28
Cc1cccc(C(=O)NCCC(=O)N2CCc3ccccc3C2)c1	.	1	.	2	-1
CC(=O)N1CCc2c1cccc2S(=O)(=O)NC(CC(C)C)C(=O)Nc1ccc(F)cc1Cl (stereo not drawn)	.	8	.	.	.
CCOC(=O)CSc1nc(C)c(C(=O)OCC)s1	-2	-8	-10	6	-3
CCc1cc(=O)oc2cc(C)cc(OCC(=O)NC(Cc3c[nH]c4ccc(O)cc34)C(=O)O)c12 (stereo not drawn)	4	6	7	1	-3
CCOC(=O)CC[C@@H]1CC[C@]2(CCCN(C(=O)C3CCCCC3)C2)O1	.	1	.	.	.
O=C(CSc1nc2ccccc2c(=O)n1-c1ccc(F)cc1)Nc1ccc(C(=O)O)cc1	-10	8	3	-1	4
Cc1ccccc1C1c2[nH]c3ccccc3c2C[C@H]2C(=O)N(c3ccccc3C(=O)NCCN3CCOCC3)C(=O)N12 (stereo partly drawn)	0	5	-85	9	50*
COc1cc(OC)c(N(C)S(=O)(=O)c2cccc(C(=O)Nc3nc(C)cs3)c2)cc1Cl	.	9	.	8	51*
COC(=O)C1=C(C)N(Cc2ccc(Cl)cc2)C(=S)NC1c1ccc(Br)cc1 (stereo not drawn)	.	6	.	0	6
CCOC(=O)c1[nH]c2c(c1C)C(=O)CC(c1ccco1)C2 (stereo not drawn)	44	31	13	2	-2
Cc1ccc(C(=O)CSc2cc(C)[nH]c(=O)n2)cc1	64*	15	18	-1	-15
Cc1cccc(N2CCN(C(=O)c3ccc(CS(=O)(=O)c4ccccc4C)o3)CC2C)c1 (stereo not drawn)	2	0	-5	14	50*
CCC(CO)Nc1cccc2c1S(=O)(=O)N(Cc1cn(Cc3ccc(C(F)(F)F)cc3)nn1)Cc1ccccc1O2 (stereo not drawn)	.	3	.	.	.
CCOP(=O)(OCC)C(C#N)=C1SCN(c2ccccc2)CS1	90*	15	6	5	10

Screening results (PubChem BioAssay)
